Assay results from PubChem BioAssay.
Calls of active or inactive are those of the source.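 The calls were made as follows, unless noted: active = signal rise over 3 SD above mean of control wells given weak agonist, in both repeats and first screen; inactive = the rest.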

tested on: not listed separately; test: calcium flux inhibitors in TRPC4/5HT1a cells, confirmation, counter-screen for TRPC4 inhibitor project, cell-based, second counter screen, HEK293 TRPC4/5HT1a, Fluo-4 (AID 434978;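 active = primary screen active whose calcium signal fell more than 3 SD beyond the full-serotonin control mean in both duplicate plates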;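 as to outcome: serotonin given first at submaximal then at maximal dose after compound preincubation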); details: Fluo-4 calcium flux, at 10 µM, serotonin added to trigger calcium flux; hits give high values
Procedure, shortened: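 Material: HEK293 line stably carrying TRPC4 plus 5HT1a receptor | Replicates: Each compound tested on duplicate plates | Benchmarks: ECmax serotonin control wells | Measured by: Kinetic Fluo-4 fluorescence readout of calcium flux | Incubation: 110 s each for compound, submaximal and ECmax serotonin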

| Compound | outcome | inhibition |
| --- | --- | --- |
| O=C(NC(=S)NNC(=O)[C@H]1C[C@@H]1c1ccccc1)c1cccc(F)c1 | inactive | – |
| NCCCn1c(C(=O)c2cc(Cl)c(N)c(Cl)c2)c2ccccc2[n+]1[O-] | – | 14% (active) |
| COC(=O)c1ccccc1N=Nc1c(N)[nH][nH]c1=O | inactive | – |
| O=C(CNS(=O)(=O)c1ccc2ccccc2c1)NCCc1ccccn1 | inactive | – |
| CC(c1cccnc1)N(CCN(C)C)C(=O)Nc1ccc(Cl)c(Cl)c1 (stereo not drawn) | inactive | – |
| Cc1ccc(C(=O)NC(=S)NNC(=O)c2ccccc2)cc1 | inactive | – |
| C=CCn1c(CCNC(=O)c2ccco2)nc2ccccc21 | inactive | – |
| CCOC(=O)[C@@H]1CCNC[C@@H]1c1ccccc1 | inactive | – |
| Cc1sc2nc(CSc3ccccc3)nc(NCCN(C)C)c2c1C | inactive | – |
| O=C(NCCc1cccc(Cl)c1)c1ccc(OC2CCN(Cc3ccccn3)CC2)cc1 | inactive | – |
| CCOC(=O)C1(CCCc2ccccc2)CCN(Cc2cn(CC)nc2C)CC1 | inactive | – |
| CCCN(CCC)CCCNC(=O)C1CCN(S(=O)(=O)c2cccc3nsnc23)CC1 | inactive | – |
| CCN1C(=O)c2cccc3c(S(=O)(=O)Nc4ccccc4OC)ccc1c23 | inactive | – |
| CCCN(CCC)CCCNC(=O)C1CCC(CNS(=O)(=O)c2cccc3nsnc23)CC1 (stereo not drawn) | inactive | – |
| CCN1CCN(c2ccc(S(=O)(=O)N3CCCCC3)cc2NC(=O)C(C)Oc2ccc(F)cc2)CC1 (stereo not drawn) | inactive | – |
| O=C(Nc1nnc(-c2ccccc2Cl)o1)c1nc2ccccc2s1 | inactive | – |
| COc1ccc(-c2nn(-c3ccccc3)cc2CNCc2cccnc2)c(F)c1 | inactive | – |
| Cc1ccc2oc(=O)c3cnn(CC(=O)NC4CCN(Cc5ccccc5)CC4)c3c2c1 | inactive | – |
| CCCCC(=O)NNC(=S)NC(=O)c1ccc(C)cc1 | inactive | – |
| COc1cc(/C=C/C(=O)c2ccc3c(c2)OCO3)cc(Cl)c1O | inactive | – |

| Compound | outcome | inhibition |
| --- | --- | --- |
| CN(C)C(CNC(=O)C1CC(=O)N(Cc2ccccc2)C1)c1ccccc1 (stereo not drawn) | inactive | – |
| Cc1ccccc1OCC(=O)NNC(=S)NC(=O)c1ccco1 | inactive | – |
| O=C(CCc1ccccc1)NNC(=S)NC(=O)c1ccc(Cl)cc1 | inactive | – |
| CN(CCOc1ccc(Cl)cc1)CC(O)c1ccccc1 (stereo not drawn) | inactive | – |
| Cc1onc(-c2ccccc2)c1C(=O)NC(=S)NNC(=O)c1ccco1 | inactive | – |
| CC(NCCC1(Cc2ccccc2Cl)CCOC(C)(C)C1)c1cccs1 (stereo not drawn) | inactive | – |
| CN(C)C(CNC(=S)Nc1ccc(F)cc1)c1cccnc1 (stereo not drawn) | inactive | – |
| O=C(COc1ccccc1)NNC(=S)NC(=O)c1ccc(Cl)cc1Cl | inactive | – |
| CCN1CCN(c2c(S(=O)(=O)c3ccc(C)c(C)c3)cnc3ccc(F)cc23)CC1 | inactive | – |
| COc1ccc(C(CNC(=O)c2cccc(NS(=O)(=O)c3ccc(C)c(F)c3)c2)N(C)C)cc1 (stereo not drawn) | inactive | – |
| CCOC(=O)C1(CCOc2ccccc2)CCN(Cc2cnc(C)s2)CC1 | inactive | – |
| COc1ccc(/C=C/CN2CCCC(C(=O)c3ccc(OC)c(F)c3)C2)cc1 (stereo not drawn) | inactive | – |
| O=S(=O)(c1ccc(Cl)cc1)N1CCN2CCCC2C1 (stereo not drawn) | inactive | – |
| OC(CNC1CCCc2ccccc21)COc1ccc2ccccc2c1 (stereo not drawn) | inactive | – |
| Cc1ccc2[nH]c3c(=O)n(CCc4cnc[nH]4)cnc3c2c1 | inactive | – |
| Cc1ccn2cc(CCNC(=O)C3CC=CCC3C(=O)O)nc2c1 (stereo not drawn) | inactive | – |
| CCOC(=O)C1(CCOc2ccccc2)CCN(Cc2ccc(OC)c(O)c2)CC1 | inactive | – |
| Cc1cc(OCCCn2ccnc2)cc(C)c1Cl | inactive | – |
| CCn1cc(CN2CCCC(C(=O)Nc3ccc(-c4nc5ccccc5[nH]4)cc3)C2)c(C)n1 (stereo not drawn) | inactive | – |

tested on: TRPC4 (mouse), co-expressed with 5HT1a in HEK293; test: calcium flux potentiators in TRPC4/5HT1a cells, confirmation, counter-screen for TRPC4 potentiator project, cell-based, second counter screen, HEK293 TRPC4/5HT1a, Fluo-4 (AID 434979); details: Fluo-4 calcium flux, at 10 µM, serotonin added at its EC20 dose; hits give high values

| Compound | outcome | potentiation |
| --- | --- | --- |
| O=C(NC(=S)NNC(=O)[C@H]1C[C@@H]1c1ccccc1)c1cccc(F)c1 | inactive | – |
| NCCCn1c(C(=O)c2cc(Cl)c(N)c(Cl)c2)c2ccccc2[n+]1[O-] | inactive | – |
| COC(=O)c1ccccc1N=Nc1c(N)[nH][nH]c1=O | – | 46.3% (active) |
| O=C(CNS(=O)(=O)c1ccc2ccccc2c1)NCCc1ccccn1 | inactive | – |
| CC(c1cccnc1)N(CCN(C)C)C(=O)Nc1ccc(Cl)c(Cl)c1 (stereo not drawn) | inactive | – |
| Cc1ccc(C(=O)NC(=S)NNC(=O)c2ccccc2)cc1 | inactive | – |
| C=CCn1c(CCNC(=O)c2ccco2)nc2ccccc21 | inactive | – |
| CCOC(=O)[C@@H]1CCNC[C@@H]1c1ccccc1 | inactive | – |
| Cc1sc2nc(CSc3ccccc3)nc(NCCN(C)C)c2c1C | inactive | – |
| O=C(NCCc1cccc(Cl)c1)c1ccc(OC2CCN(Cc3ccccn3)CC2)cc1 | inactive | – |
| CCOC(=O)C1(CCCc2ccccc2)CCN(Cc2cn(CC)nc2C)CC1 | inactive | – |
| CCCN(CCC)CCCNC(=O)C1CCN(S(=O)(=O)c2cccc3nsnc23)CC1 | inactive | – |
| CCN1C(=O)c2cccc3c(S(=O)(=O)Nc4ccccc4OC)ccc1c23 | inactive | – |
| CCCN(CCC)CCCNC(=O)C1CCC(CNS(=O)(=O)c2cccc3nsnc23)CC1 (stereo not drawn) | inactive | – |
| CCN1CCN(c2ccc(S(=O)(=O)N3CCCCC3)cc2NC(=O)C(C)Oc2ccc(F)cc2)CC1 (stereo not drawn) | inactive | – |
| O=C(Nc1nnc(-c2ccccc2Cl)o1)c1nc2ccccc2s1 | inactive | – |
| COc1ccc(-c2nn(-c3ccccc3)cc2CNCc2cccnc2)c(F)c1 | inactive | – |
| Cc1ccc2oc(=O)c3cnn(CC(=O)NC4CCN(Cc5ccccc5)CC4)c3c2c1 | inactive | – |
| CCCCC(=O)NNC(=S)NC(=O)c1ccc(C)cc1 | inactive | – |
| COc1cc(/C=C/C(=O)c2ccc3c(c2)OCO3)cc(Cl)c1O | inactive | – |

| Compound | outcome | potentiation |
| --- | --- | --- |
| CN(C)C(CNC(=O)C1CC(=O)N(Cc2ccccc2)C1)c1ccccc1 (stereo not drawn) | inactive | – |
| Cc1ccccc1OCC(=O)NNC(=S)NC(=O)c1ccco1 | inactive | – |
| O=C(CCc1ccccc1)NNC(=S)NC(=O)c1ccc(Cl)cc1 | inactive | – |
| CN(CCOc1ccc(Cl)cc1)CC(O)c1ccccc1 (stereo not drawn) | inactive | – |
| Cc1onc(-c2ccccc2)c1C(=O)NC(=S)NNC(=O)c1ccco1 | inactive | – |
| CC(NCCC1(Cc2ccccc2Cl)CCOC(C)(C)C1)c1cccs1 (stereo not drawn) | inactive | – |
| CN(C)C(CNC(=S)Nc1ccc(F)cc1)c1cccnc1 (stereo not drawn) | inactive | – |
| O=C(COc1ccccc1)NNC(=S)NC(=O)c1ccc(Cl)cc1Cl | inactive | – |
| CCN1CCN(c2c(S(=O)(=O)c3ccc(C)c(C)c3)cnc3ccc(F)cc23)CC1 | inactive | – |
| COc1ccc(C(CNC(=O)c2cccc(NS(=O)(=O)c3ccc(C)c(F)c3)c2)N(C)C)cc1 (stereo not drawn) | inactive | – |
| CCOC(=O)C1(CCOc2ccccc2)CCN(Cc2cnc(C)s2)CC1 | inactive | – |
| COc1ccc(/C=C/CN2CCCC(C(=O)c3ccc(OC)c(F)c3)C2)cc1 (stereo not drawn) | inactive | – |
| O=S(=O)(c1ccc(Cl)cc1)N1CCN2CCCC2C1 (stereo not drawn) | – | 25.7% (active) |
| OC(CNC1CCCc2ccccc21)COc1ccc2ccccc2c1 (stereo not drawn) | inactive | – |
| Cc1ccc2[nH]c3c(=O)n(CCc4cnc[nH]4)cnc3c2c1 | inactive | – |
| Cc1ccn2cc(CCNC(=O)C3CC=CCC3C(=O)O)nc2c1 (stereo not drawn) | inactive | – |
| CCOC(=O)C1(CCOc2ccccc2)CCN(Cc2ccc(OC)c(O)c2)CC1 | inactive | – |
| Cc1cc(OCCCn2ccnc2)cc(C)c1Cl | inactive | – |
| CCn1cc(CN2CCCC(C(=O)Nc3ccc(-c4nc5ccccc5[nH]4)cc3)C2)c(C)n1 (stereo not drawn) | inactive | – |
